Laboratory results published in ChEMBL document CHEMBL3244181, “Synthesis and biological activity of cocaine analogues. 2. 6H-[2]Benzopyrano[4,3-c]pyridin-6-ones” (J Med Chem, 1979).

What was measured:
[1] = Inhibition of [3H]norepinephrine reuptake at norepinephrine transporter in CD Charles River albino rat brain synaptosomes after 5 mins by scintillation counting analysis; assay type: subcellular
In short: (§1)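 Synaptosomes were taken from the 0.8/1.2 M sucrose gradient interface and resuspended in Krebs Ringer phosphate with pargyline (1.6 mg/100 mL) and glucose (237 mg/100 mL). They were incubated with unlabelled norepinephrine and [3H]norepinephrine for 5 min at 30 °C, quenched with cold buffer, and pelleted at 10000g. Pellet counts, minus post-incubation tracer blanks, gave % inhibition as (control − sample)/control cpm.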

[2] = species: Rattus norvegicus; assay: Inhibition of [3H]norepinephrine reuptake at norepinephrine transporter in CD Charles River albino rat brain synaptosomes at 10^-5 M after 5 mins by scintillation counting analysis; assay type: subcellular; in short: as §1
[3] = target: Sodium-dependent serotonin transporter (Homo sapiens) (UniProt P31645); assay: Inhibition of serotonin reuptake at SERT (unknown origin) at 10^-5 M
[4] = target: Sodium-dependent dopamine transporter (Homo sapiens) (UniProt Q01959); assay: Inhibition of dopamine reuptake at DAT (unknown origin) at 10^-5 M
[5] = species: Rattus norvegicus; assay: Inhibition of [3H]norepinephrine reuptake at norepinephrine transporter in rat brain at 10^-5 M by scintillation counting analysis; assay type: tissue-based

Chain of Sodium-dependent serotonin transporter (Homo sapiens) (P31645 whole entry, looked up): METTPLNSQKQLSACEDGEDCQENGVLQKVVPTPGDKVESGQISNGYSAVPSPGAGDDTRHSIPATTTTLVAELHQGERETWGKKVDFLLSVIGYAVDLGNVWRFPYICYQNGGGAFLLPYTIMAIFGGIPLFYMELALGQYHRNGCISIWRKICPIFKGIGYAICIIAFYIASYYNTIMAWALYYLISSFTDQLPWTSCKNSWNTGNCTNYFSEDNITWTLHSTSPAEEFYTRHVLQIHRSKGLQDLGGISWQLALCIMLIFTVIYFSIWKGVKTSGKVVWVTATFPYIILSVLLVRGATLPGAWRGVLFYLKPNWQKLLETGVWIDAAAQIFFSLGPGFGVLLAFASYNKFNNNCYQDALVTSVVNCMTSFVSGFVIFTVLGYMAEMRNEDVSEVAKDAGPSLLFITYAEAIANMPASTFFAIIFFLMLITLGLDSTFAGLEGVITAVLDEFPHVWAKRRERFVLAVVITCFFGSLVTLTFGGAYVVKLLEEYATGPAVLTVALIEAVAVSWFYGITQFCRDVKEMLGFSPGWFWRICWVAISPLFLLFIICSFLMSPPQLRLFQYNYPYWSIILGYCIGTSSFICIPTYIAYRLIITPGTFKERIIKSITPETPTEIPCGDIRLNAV
Chain of Sodium-dependent dopamine transporter (Homo sapiens) (Q01959 whole entry): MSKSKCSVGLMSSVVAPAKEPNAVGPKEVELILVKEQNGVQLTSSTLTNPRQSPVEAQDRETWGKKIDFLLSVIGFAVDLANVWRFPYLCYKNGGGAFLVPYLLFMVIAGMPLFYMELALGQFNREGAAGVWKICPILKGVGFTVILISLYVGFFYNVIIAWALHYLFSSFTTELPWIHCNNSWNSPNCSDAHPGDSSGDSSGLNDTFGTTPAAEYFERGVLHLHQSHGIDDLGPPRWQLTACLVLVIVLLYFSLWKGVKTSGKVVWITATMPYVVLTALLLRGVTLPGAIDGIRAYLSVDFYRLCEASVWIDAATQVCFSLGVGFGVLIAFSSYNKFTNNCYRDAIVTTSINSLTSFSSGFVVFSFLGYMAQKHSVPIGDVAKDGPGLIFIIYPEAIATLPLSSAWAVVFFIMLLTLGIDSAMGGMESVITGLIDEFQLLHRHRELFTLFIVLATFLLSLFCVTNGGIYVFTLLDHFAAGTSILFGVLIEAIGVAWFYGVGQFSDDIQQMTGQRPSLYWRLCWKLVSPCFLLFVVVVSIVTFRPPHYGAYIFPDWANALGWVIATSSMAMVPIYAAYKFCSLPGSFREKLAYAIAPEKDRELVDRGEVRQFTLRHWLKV

SMILES: CN1[C@@H]2CC[C@H]1C[C@H](OC(=O)c1ccccc1)C2
- IC50 [1]: 5.6 µM

SMILES: CN1CCc2oc(=O)c3ccccc3c2C1
- IC50 [1]: 320 µM

SMILES: CN1CC[C@H]2OC(=O)c3ccccc3[C@H]2C1 (relative stereo)
- IC50 [1]: 650 µM
- inhibition [2]: 0%

SMILES: CN1CC[C@H]2OC(=O)c3ccccc3[C@@H]2C1 (relative stereo)
- IC50 [1]: 320 µM
- inhibition [2]: 36%
- inhibition [3]: 0%
- inhibition [4]: 3%
- inhibition [5]: 11%

SMILES: COC(=O)[C@H]1[C@@H](OC(=O)c2ccccc2)C[C@@H]2CC[C@H]1N2C [COCAINE]
- IC50 [1]: 0.575 µM
